Results collected from several papers.
Target: Serine/threonine-protein kinase Nek3 (NEK3, Homo sapiens, UniProt P51956)
Residues used in one study (P51956 1-506): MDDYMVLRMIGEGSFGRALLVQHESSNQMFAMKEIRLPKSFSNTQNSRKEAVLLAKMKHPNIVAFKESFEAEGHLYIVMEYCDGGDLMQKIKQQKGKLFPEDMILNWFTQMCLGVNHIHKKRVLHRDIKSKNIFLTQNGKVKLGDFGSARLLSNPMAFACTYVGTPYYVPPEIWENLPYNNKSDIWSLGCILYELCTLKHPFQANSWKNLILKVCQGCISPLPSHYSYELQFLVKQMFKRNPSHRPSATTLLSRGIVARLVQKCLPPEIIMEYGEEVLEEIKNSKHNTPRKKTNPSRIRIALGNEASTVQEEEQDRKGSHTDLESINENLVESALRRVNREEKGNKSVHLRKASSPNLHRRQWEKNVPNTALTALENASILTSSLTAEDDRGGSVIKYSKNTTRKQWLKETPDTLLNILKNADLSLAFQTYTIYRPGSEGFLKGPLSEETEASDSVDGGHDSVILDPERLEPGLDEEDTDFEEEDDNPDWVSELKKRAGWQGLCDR

Compound	test	setting	measurement	result
CCCCC(=O)Nc1ccc(-c2ccc3ncn(CCC)c(=O)c3c2)cn1	binding, competition with immobilised ligand	0.5 µM	remaining binding	87%
Cc1cc(O)c(-c2ccc([C@@H](C)CN(C)C)cc2)c2c1[nH]c(=O)c1sccc12	enzyme activity, inhibitor	0.1 µM	inhibition	-5.15%
CN1CCN(C(=O)c2ccc(NC(=O)Nc3ccc(N(C)c4ccnc(Nc5ccc(CS(C)(=O)=O)cc5)n4)cc3)cc2)CC1	binding	1 µM	remaining binding	66%
C=CC(=O)N1CCC[C@@H](n2nc(-c3ccc(Oc4ccccc4)cc3)c3c(N)ncnc32)C1	enzyme activity, inhibitor	1 µM	inhibition	5%
C1=C/COCc2cc(ccc2OCCN2CCCC2)Nc2nccc(n2)-c2cccc(c2)COC/1	binding	0.1 µM	remaining binding	82%
C=CC(=O)N1CCC([C@@H]2CCNc3c(C(N)=O)c(-c4ccc(Oc5ccccc5)cc4)nn32)CC1	enzyme activity, inhibitor	1 µM	inhibition	44%
CC(C)S(=O)(=O)c1ccc2nccc(Nc3ccc4sc(C5CCCC5)nc4c3)c2c1	enzyme activity, inhibitor	1 µM	activity vs control	111%
Cc1ccc(NC(=O)c2ccnc(C(F)(F)F)c2)cc1-c1cc(OCCO)nc(N2CCOCC2)c1	binding	1 µM	remaining binding	95%
